In ChEMBL document CHEMBL1255470, “Effect of ceftaroline on normal human intestinal microflora” (Antimicrob Agents Chemother, 2010):
Converted amounts (≈) assume the structure as drawn. The source made the active and inactive calls. No cut-off for these calls is given here.

Assays:
Propionibacterium = experiment: Antibacterial activity against Propionibacterium by broth microdilution method; format: functional
Bacteroides sp. = experiment: Antibacterial activity against Bacteroides sp. in healthy human intestine assessed as decrease in bacterial count at […], iv administered every 12 hrs for 7 days measured on day 21; format: functional, organism-based
Method in brief: (§1)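 Twelve healthy adults (6 male, 6 female, 20–41 y) received 600 mg by i.v. infusion over 60 min q12h, 13 doses over 7 days. Feces were collected on days −1, 2, 5, 7, 9, 14 and 21 (first specimen of the day) and frozen at −70°C. Samples were suspended in prereduced peptone yeast extract and 10-fold diluted onto nonselective and selective agars. Aerobic plates were incubated 24 h and anaerobic jars 48 h, both at 37°C. Counts were expressed as log CFU/g, with a detection limit of 10^2, and compared by Wilcoxon signed-rank test.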

Lactobacillus = experiment: Antibacterial activity against Lactobacillus in healthy human intestine assessed as log reduction in bacterial count per gram of feces at […], iv administered every 12 hrs for 7 days measured on day 7; format: functional; method in brief: as §1
Prevotella = experiment: Antibacterial activity against Prevotella by broth microdilution method; format: functional
Candida albicans = experiment: Antifungal activity against Candida albicans in healthy human intestine at […], iv administered every 12 hrs for 7 days measured on day 21; format: functional, organism-based; method in brief: as §1
Clostridium perfringens = experiment: Antibacterial activity against Clostridium perfringens by broth microdilution method; format: functional
Bacteroides fragilis [1] = experiment: Antibacterial activity against Bacteroides fragilis by broth microdilution method; format: functional
Clostridioides difficile [2] = experiment: Antibacterial activity against Clostridium difficile ATCC 700057 after 48 hrs by CLSI method; format: functional; settings: ATCC 700057, 48 h
Method in brief: (§2)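 Agar dilution MIC per CLSI anaerobe guidance, with 10^5 CFU per spot inoculum and 48 h incubation. The reference strain was run alongside new colonizing fecal isolates. MIC was taken as the lowest drug concentration giving complete growth inhibition. A provisional resistance breakpoint of 4 mg/liter was applied.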

Clostridioides difficile [3] = experiment: Antibacterial activity against Clostridium difficile by broth microdilution method; format: functional
Escherichia coli [4] = experiment: Antibacterial activity against Escherichia coli ATCC 25922 at =< 4 mg/L after 48 hrs by CLSI method; format: functional, organism-based
Clostridium septicum = experiment: Antibacterial activity against Clostridium septicum by broth microdilution method; format: functional
Peptostreptococcus sp. = experiment: Antibacterial activity against Peptostreptococcus sp. by broth microdilution method; format: functional
Enterococcus faecalis = experiment: Antibacterial activity against Enterococcus faecalis ATCC 29212 at =< 4 mg/L after 48 hrs by CLSI method; format: functional, organism-based
Homo sapiens [5] = experiment: Toxicity against healthy human assessed as occurrence of urinary infection at […], iv administered every 12 hrs for 7 days measured on day 9; format: organism-based, Urine; design: route intravenous; settings: in vivo
Homo sapiens [6] = experiment: Toxicity against healthy human assessed as effect on hematological parameters at […], iv administered every 12 hrs for 7 days measured on day 9; format: organism-based; design: route intravenous; settings: in vivo
Bacteroides fragilis [7] = experiment: Antibacterial activity against Bacteroides fragilis ATCC 25285 after 48 hrs by CLSI method; format: functional; settings: NCTC 9343, 48 h; method in brief: as §2
Enterococcus = experiment: Antibacterial activity against Enterococcus in healthy human intestine at […], iv administered every 12 hrs for 7 days measured on day 21; format: functional, organism-based; method in brief: as §1
Escherichia coli [8] = experiment: Antibacterial activity against Escherichia coli in healthy human intestine assessed as log reduction in bacterial count per gram of feces at […], iv administered every 12 hrs for 7 days measured on day 9; format: functional; method in brief: as §1
Bifidobacterium = experiment: Antibacterial activity against Bifidobacterium in healthy human intestine assessed as log reduction in bacterial count per gram of feces at […], iv administered every 12 hrs for 7 days measured on day 7; format: functional; method in brief: as §1
Staphylococcus aureus = experiment: Antibacterial activity against Staphylococcus aureus ATCC 29213 at =< 4 mg/L after 48 hrs by CLSI method; format: functional, organism-based
Enterobacteriaceae = experiment: Antibacterial activity against Enterobacteriaceae in healthy human intestine assessed as decrease in bacterial count at […], iv administered every 12 hrs for 7 days measured on day 14; format: functional, organism-based; method in brief: as §1
Clostridium = experiment: Antibacterial activity against Clostridium in healthy human intestine assessed as decrease in bacterial count at […], iv administered every 12 hrs for 7 days measured on day 7; format: functional, organism-based; method in brief: as §1
Escherichia coli [9] = experiment: Antibacterial activity against Escherichia coli in healthy human intestine assessed as decrease in bacterial count at […], iv administered every 12 hrs for 7 days measured on day 14; format: functional, organism-based; method in brief: as §1
Homo sapiens [10] = experiment: Toxicity against healthy human assessed as effect on ECG parameters at […], iv administered every 12 hrs for 7 days measured on day 9; format: organism-based; design: route intravenous; settings: in vivo
Escherichia coli [11] = experiment: Antibacterial activity against Escherichia coli in healthy human intestine assessed as log reduction in bacterial count per gram of feces at […], iv administered every 12 hrs for 7 days measured on day 7; format: functional; method in brief: as §1

SMILES: CCO/N=C(\C(=O)N[C@@H]1C(=O)N2C(C(=O)[O-])=C(Sc3nc(-c4cc[n+](C)cc4)cs3)CS[C@H]12)c1nsc(NP(=O)(O)O)n1 [CEFTAROLINE FOSAMIL]
- MIC90 (Propionibacterium): 4 µg/mL (≈ 5.84 µM)
- inhibition (Bacteroides sp.): inactive
- log10cfu (Lactobacillus): 1.7
- MIC90 (Prevotella): > 32 µg/mL
- Activity (Candida albicans): inactive
- MIC90 (Clostridium perfringens): 4 µg/mL (≈ 5.84 µM)
- MIC90 (Bacteroides fragilis [1]): > 32 µg/mL
- MIC (Clostridioides difficile [2]): 4 µg/mL (≈ 5.84 µM)
- MIC90 (Clostridioides difficile [3]): 4 µg/mL (≈ 5.84 µM)
- Activity (Escherichia coli [4]): Active
- MIC90 (Clostridium septicum): 4 µg/mL (≈ 5.84 µM)
- MIC90 (Peptostreptococcus sp.): 4 µg/mL (≈ 5.84 µM)
- Activity (Enterococcus faecalis): Active
- Activity (Homo sapiens [5]): Non-toxic
- Activity (Homo sapiens [6]): Non-toxic
- MIC (Bacteroides fragilis [7]): ≥ 64 µg/mL
- Activity (Enterococcus): inactive
- log10cfu (Escherichia coli [8]): 1.5
- log10cfu (Bifidobacterium): 2.1
- Activity (Staphylococcus aureus): Active
- inhibition (Enterobacteriaceae): inactive
- inhibition (Clostridium): inactive
- inhibition (Escherichia coli [9]): Active
- Activity (Homo sapiens [10]): Non-toxic
- log10cfu (Escherichia coli [11]): 2
